Reference: ChEMBL document CHEMBL1131058, “Studies on quinazolines and 1,2,4-benzothiadiazine 1,1-dioxides. 8.1, 2 synthesis and pharmacological evaluation of tricyclic fused quinazolines and 1,2,4-benzothiadiazine 1,1-dioxides as potential alpha1-adrenoceptor antagonists” (J Med Chem, 1998)

Columns and labels:
D(2) dopamine receptor [1] = biological target: T1, D(2) dopamine receptor (Homo sapiens, UniProt P14416); experiment: Compound is evaluated for binding affinity towards Dopamine receptor D2 using [3H]spiperone in CHO cells at 10 uM; assay type: cell-based
[2] = biological target: Sodium channel alpha subunits; brain (Types I, II, III) (Rattus norvegicus, UniProt P04775+P04774+P08104); experiment: Displacement of [3H]batrachotoxin from rat brain sodium channel; assay type: tissue-based
In short: (§1)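 Radioligand competition binding was done by an outside contract lab (Pan Lab). Inhibition constants (Ki) were derived from displacement of the stated tritiated ligand. Each compound was tested at 10 µM. Where inhibition at that concentration stayed below 50%, no Ki was reported.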

[3] = biological target: T2, Adrenergic receptor alpha-1 (Rattus norvegicus, UniProt P15823+P23944+P43140); experiment: Binding affinity towards Alpha-1 adrenergic receptor measured by displacement of [3H]prazosin from rat brain cortex membranes; assay type: cell membranes, Membrane
T2 sequence (P15823 whole entry): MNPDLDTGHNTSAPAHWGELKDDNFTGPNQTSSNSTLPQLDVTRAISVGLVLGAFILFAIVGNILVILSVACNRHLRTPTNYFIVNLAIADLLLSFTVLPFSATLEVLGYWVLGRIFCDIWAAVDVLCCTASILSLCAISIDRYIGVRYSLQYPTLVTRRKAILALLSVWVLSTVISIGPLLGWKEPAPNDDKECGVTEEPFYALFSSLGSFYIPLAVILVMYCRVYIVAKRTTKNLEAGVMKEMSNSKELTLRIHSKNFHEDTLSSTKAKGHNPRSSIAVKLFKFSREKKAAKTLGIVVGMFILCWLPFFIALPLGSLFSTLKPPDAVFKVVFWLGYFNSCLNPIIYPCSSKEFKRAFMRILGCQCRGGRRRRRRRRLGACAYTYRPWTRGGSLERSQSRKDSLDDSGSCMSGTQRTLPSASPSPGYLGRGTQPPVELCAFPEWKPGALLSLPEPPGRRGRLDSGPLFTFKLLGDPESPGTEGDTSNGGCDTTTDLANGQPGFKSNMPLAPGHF
T2 sequence (P23944 whole entry): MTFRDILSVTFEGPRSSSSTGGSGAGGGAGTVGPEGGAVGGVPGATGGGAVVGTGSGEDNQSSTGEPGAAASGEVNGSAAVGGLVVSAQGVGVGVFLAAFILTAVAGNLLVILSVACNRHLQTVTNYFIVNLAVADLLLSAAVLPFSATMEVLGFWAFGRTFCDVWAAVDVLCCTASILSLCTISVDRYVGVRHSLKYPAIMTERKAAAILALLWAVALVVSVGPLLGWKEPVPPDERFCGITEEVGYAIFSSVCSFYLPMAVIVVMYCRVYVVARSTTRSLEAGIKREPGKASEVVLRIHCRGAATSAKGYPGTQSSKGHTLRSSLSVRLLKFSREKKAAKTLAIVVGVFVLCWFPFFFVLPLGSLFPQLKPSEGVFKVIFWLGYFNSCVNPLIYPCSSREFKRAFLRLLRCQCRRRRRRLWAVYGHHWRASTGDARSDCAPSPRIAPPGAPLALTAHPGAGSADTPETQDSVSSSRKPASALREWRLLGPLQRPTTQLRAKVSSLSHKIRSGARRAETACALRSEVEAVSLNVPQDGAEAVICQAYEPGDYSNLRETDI
T2 sequence (P43140 whole entry): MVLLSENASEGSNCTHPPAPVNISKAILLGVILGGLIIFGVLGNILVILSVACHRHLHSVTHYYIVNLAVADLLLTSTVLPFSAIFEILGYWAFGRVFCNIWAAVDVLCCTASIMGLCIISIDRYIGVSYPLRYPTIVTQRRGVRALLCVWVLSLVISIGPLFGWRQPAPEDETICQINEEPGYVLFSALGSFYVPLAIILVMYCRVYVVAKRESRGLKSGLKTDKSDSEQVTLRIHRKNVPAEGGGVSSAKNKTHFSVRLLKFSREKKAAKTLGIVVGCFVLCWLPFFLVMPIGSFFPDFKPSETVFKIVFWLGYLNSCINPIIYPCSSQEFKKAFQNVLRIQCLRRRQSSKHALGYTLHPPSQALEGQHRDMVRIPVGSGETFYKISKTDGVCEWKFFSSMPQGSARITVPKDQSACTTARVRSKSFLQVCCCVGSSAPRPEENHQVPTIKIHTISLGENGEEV
In short: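 Triplicate competition binding against 0.2-0.25 nM [³H]prazosin in Tris buffer pH 7.4, 30 min at room temperature. Competitor range 0.1-200 nM. Nonspecific binding defined with 10 µM phentolamine. Reaction stopped by GF/B filtration with two cold Tris washes. Membrane protein 300-400 µg per assay. Ki calculated from the data; mean ± SEM of 3-6 experiments.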

Sigma 2 receptor [4] = experiment: Binding affinity towards Sigma 2 receptor using [3H]ifenprodil in rat brain at 10 uM; assay type: tissue-based; in short: as §1
[5] = biological target: Serotonin 2 (5-HT2) receptor (Rattus norvegicus, UniProt P30994+P08909+P14842); experiment: Compound is evaluated for binding affinity towards 5-hydroxytryptamine 2 receptor using [3H]ketanserin in rat brain; assay type: tissue-based
In short: (§2)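 Contract radioligand competition binding. Sources: 5-HT1 and 5-HT1A in rat brain cortex; 5-HT2 and σ2 in rat brain; σ in guinea pig brain; D2, rhD2 and rhD3 in CHO cells with [³H]spiperone; H1 in guinea pig lung with [³H]pyrilamine. Inhibition constants reported; no constant given where inhibition at 10 µM was below 50%.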

D(2) dopamine receptor [6] = biological target: T1, D(2) dopamine receptor; experiment: Compound is evaluated for binding affinity towards recombinant human Dopamine receptor D2 using [3H]spiperone in CHO cells at 10 uM; assay type: cell-based
In short: (§3)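 Single-concentration screen at 10 µM in contract radioligand binding assays. Records whether inhibition of specific radioligand binding stayed below 50%.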

Sigma 2 receptor [7] = experiment: Binding affinity towards Sigma 2 receptor using [3H]ifenprodil in rat brain; assay type: tissue-based; in short: as §2
[8] = biological target: 5-hydroxytryptamine receptor 1A (Rattus norvegicus) (UniProt P19327); experiment: Compound is evaluated for binding affinity towards 5-hydroxytryptamine 1A receptor using [3H]-8-OH- -DPAT in rat brain cortex at 10 uM; assay type: tissue-based; in short: as §3
[9] = biological target: T3, Alpha-2A adrenergic receptor (Homo sapiens, UniProt P08913); experiment: Compound is evaluated for binding affinity towards Alpha-2A adrenergic receptor using [3H]MK912
T3 sequence (P08913 whole entry): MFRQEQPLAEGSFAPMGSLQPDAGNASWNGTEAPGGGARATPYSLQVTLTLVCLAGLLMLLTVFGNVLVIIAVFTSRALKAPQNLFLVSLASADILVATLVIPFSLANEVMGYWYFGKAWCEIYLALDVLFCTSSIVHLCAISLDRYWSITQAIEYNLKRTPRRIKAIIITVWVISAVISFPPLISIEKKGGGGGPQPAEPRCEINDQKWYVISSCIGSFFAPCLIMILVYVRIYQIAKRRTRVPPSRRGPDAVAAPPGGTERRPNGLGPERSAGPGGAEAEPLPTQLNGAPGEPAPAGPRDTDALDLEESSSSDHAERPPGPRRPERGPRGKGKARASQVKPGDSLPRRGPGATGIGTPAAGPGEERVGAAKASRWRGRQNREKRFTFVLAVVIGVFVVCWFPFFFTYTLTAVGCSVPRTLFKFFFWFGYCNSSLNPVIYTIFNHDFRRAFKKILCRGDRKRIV

D(2) dopamine receptor [10] = biological target: T1, D(2) dopamine receptor; experiment: Compound is evaluated for binding affinity towards Dopamine receptor D2 using [3H]-spiperone in CHO cells at 10 uM; assay type: cell-based

T1 sequence (P14416 whole entry): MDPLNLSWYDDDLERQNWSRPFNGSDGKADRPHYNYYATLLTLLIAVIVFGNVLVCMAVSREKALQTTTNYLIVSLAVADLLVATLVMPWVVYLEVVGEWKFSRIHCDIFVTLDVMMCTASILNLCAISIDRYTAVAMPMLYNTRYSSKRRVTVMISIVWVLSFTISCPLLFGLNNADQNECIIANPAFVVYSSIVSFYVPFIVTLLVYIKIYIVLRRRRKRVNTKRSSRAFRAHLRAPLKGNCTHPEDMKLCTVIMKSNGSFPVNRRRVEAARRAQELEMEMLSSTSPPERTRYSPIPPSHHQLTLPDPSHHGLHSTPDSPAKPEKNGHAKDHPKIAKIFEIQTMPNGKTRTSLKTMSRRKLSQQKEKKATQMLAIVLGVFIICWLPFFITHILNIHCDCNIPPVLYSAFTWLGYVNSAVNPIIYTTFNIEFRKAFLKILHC
5-hydroxytryptamine receptor 1A (Rattus norvegicus), sequence (P19327 whole entry): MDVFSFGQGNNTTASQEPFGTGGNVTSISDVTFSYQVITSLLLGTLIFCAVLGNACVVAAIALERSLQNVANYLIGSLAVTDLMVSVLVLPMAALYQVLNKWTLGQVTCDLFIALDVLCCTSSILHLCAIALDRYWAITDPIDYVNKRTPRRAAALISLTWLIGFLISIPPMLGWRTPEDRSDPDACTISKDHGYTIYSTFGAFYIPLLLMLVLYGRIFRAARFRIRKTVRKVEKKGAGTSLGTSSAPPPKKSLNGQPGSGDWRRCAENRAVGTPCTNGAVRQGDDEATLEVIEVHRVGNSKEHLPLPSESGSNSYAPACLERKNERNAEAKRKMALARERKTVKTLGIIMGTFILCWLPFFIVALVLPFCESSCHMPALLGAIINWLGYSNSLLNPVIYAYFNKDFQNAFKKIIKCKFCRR

| Structure (SMILES) | inhibition (D(2) dopamine receptor [1]) | Ki [2] | Ki [3] | inhibition (Sigma 2 receptor [4]) | Ki [5] | inhibition (D(2) dopamine receptor [6]) | Ki (Sigma 2 receptor [7]) | inhibition [8] | Ki [9] | inhibition (D(2) dopamine receptor [10]) |
| --- | --- | --- | --- | --- | --- | --- | --- | --- | --- | --- |
| COc1ccccc1N1CCN(Cc2cnc3c4ccccc4nc(O)n23)CC1 | < 50% | 5380 nM | 5.06 nM | < 50% | 514 nM | < 50% | – | – | – | – |
| COc1ccccc1N1CCN(Cc2cn3c(O)nc4ccccc4c3n2)CC1 | < 50% | 4810 nM | 6.53 nM | – | 3580 nM | < 50% | 4880 nM | < 50% | – | – |
| COc1ccccc1N1CCN(C[C@H]2CN=C3c4ccccc4N=C(SC)N32)CC1 | – | – | – | – | – | – | – | – | 872 nM | – |
| COc1ccccc1N1CCN(CC2CN=C3c4ccccc4N=C(SC)N32)CC1 (centres undefined) | – | 404 nM | – | – | 168 nM | – | – | – | – | – |
| COc1ccccc1N1CCN(C[C@@H]2CN=C3c4ccccc4N=C(SC)N32)CC1 | – | – | – | – | – | – | – | – | 3000 nM | – |
| COc1ccccc1N1CCN(CC2CN3C(=O)Nc4ccccc4C3=N2)CC1 (centres undefined) | < 50% | – | – | < 50% | 369 nM | < 50% | – | – | 547 nM | – |
| Oc1nc2ccccc2c2ncc(CN3CCN(c4ccccc4Cl)CC3)n12 | – | 2460 nM | – | – | 114 nM | < 50% | 3050 nM | < 50% | – | < 50% |
| COc1ccccc1N1CCN(C[C@H]2CN=C3c4ccccc4NC(=O)N32)CC1 | – | – | – | – | – | – | – | – | 444 nM | – |
